# Screening results: PubChem, Johns Hopkins Ion Channel Center
# TRPC6 inhibitor: mouse TRPC6 channel inhibition; Q61143; hit rate 1.1% among 310,000; AID 2553; HEK293-TRPC6, membrane potential dye, ACh-evoked depolarization; hits give low values; B-score at 10 µM;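 active = B-score under library mean minus 3 SD, initial fluorescence not abnormally high, positive integrated signal ratio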;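 also: B-score derived from integrated fluorescence ratio over the kinetic read; more negative B-score means stronger inhibition of depolarization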
# Target sequence (Q61143 whole entry, looked up): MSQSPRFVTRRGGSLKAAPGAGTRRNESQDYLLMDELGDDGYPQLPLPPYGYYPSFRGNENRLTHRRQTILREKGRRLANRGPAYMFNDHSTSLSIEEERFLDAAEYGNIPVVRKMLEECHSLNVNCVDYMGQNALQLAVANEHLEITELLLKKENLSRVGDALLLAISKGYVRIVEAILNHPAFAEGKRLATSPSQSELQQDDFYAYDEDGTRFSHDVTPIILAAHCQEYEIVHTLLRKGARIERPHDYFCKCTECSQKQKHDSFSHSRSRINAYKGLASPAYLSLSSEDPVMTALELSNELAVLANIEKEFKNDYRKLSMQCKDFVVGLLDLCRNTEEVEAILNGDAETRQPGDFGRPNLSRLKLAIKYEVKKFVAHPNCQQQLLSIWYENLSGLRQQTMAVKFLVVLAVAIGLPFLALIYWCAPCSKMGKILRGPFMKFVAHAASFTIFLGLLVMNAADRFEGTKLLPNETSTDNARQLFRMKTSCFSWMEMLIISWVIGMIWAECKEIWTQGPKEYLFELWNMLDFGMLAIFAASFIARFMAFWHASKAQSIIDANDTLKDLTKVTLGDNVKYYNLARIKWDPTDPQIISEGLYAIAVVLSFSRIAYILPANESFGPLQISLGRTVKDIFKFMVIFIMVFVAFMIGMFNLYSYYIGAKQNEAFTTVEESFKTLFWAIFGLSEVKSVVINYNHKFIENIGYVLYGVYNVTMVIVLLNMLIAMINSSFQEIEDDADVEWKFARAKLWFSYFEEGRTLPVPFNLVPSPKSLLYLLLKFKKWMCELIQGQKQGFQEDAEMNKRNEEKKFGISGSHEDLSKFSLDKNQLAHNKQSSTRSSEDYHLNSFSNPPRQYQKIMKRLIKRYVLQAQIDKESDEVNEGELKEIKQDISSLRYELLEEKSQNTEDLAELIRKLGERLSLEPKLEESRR
# TRPC4 potent: TRPC4 (mouse) allosteric potentiation. B-score at 10 µM. AID 2227. HEK293 TRPC4beta/mu-opioid, DAMGO EC20, Fluo-4 Ca2+ flux; hits give high values. hit rate 0.42% among 310,000;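 active = B-score of calcium response area above 5 SD of library B-scores, with initial fluorescence ratio within 5 SD of library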
# TRPC6 activator: activators of mouse TRPC6 channel | Q61143 | HEK293-TRPC6 membrane potential dye fluorescence; hits give high values | B-score at 10 µM | hit rate 0.13% among 310,000 | AID 2550;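 active = B-score of the integrated fluorescence ratio above library mean plus 3 SD, and starting fluorescence ratio within library mean plus 5 SD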;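 also: higher score means more depolarization so channel activation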
# TRPC4 block: TRPC4 (mouse) channel inhibition. Q9QUQ5. HEK293 TRPC4beta/mu-opioid, DAMGO-evoked Fluo4 calcium flux; hits give low values. hit rate 0.39% among 300,000. B-score at 10 µM;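 active = B-score over 3 SD under the library average, no early fluorescence shift, positive overall ratio signal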
#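 Assay system: HEK293 cells with stable TRPC4beta plus mu-opioid receptor expression. Dosing: single dose. Measured by: Fluo4 Ca2+ flux fluorescence. Also added: DAMGO in two steps, submaximal then maximal. Read-out: B score from integrated Fluo4 fluorescence ratio.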
# TRPC4 agonist: activators of mouse TRPC4 channel | B-score at 10 µM | AID 2237 | HEK293 TRPC4beta/mu-opioid, Fluo4 calcium fluorescence; hits give high values | Q9QUQ5 | hit rate 0.49% among 310,000;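 active = B-score above 5 SD of library B-scores, and initial fluorescence ratio not above library mean plus 5 SD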;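 also: positive B-score marks a calcium rise read as TRPC4 activation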
#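 system = HEK293 cells stably co-expressing mouse TRPC4beta and mu-opioid receptor | schedule = Fluo4 dye loading 45 min at room temperature, 110 s recording | measure = B-scored integrated calcium fluorescence ratio | signal = Fluo4 calcium-sensitive dye fluorescence, kinetic, 1 Hz baseline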
# TRPC4 sel inh 2: second selectivity test of TRPC6 inhibitors: effect on mouse TRPC4; shares compounds with TRPC6 inhibitor; HEK293 TRPC4/MOR, membrane potential dye fluorescence; channel activated by saturating DAMGO dose; inhibition, % at 10 µM; hit rate 42% among 920; AID 2776;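 active = compounds whose fluorescence signal differed from control wells by over 3 SD, either direction, in both duplicate plates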
# TRPC4 spec: mouse TRPC4 off-target activity of TRPC6 inhibitors. shares compounds with TRPC6 inhibitor. HEK293 TRPC4/mu-opioid, membrane potential fluorescence. activity change, negative = inhibition, % at 10 µM. hit rate 61% among 920. AID 2777;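 active = rise or fall in signal beyond 3 SD of buffer-only wells in both replicate plates, either sign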;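 also: integrated kinetic ratio of fluorescence range over baseline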
# HEK293 MPD ctr 2-1: parental HEK293 nonspecific activity of TRPC6 inhibitors, second screen | shares compounds with TRPC6 inhibitor | parental HEK293 membrane potential dye fluorescence; maximal acetylcholine challenge after compound addition | signal change vs control, % at 10 µM | hit rate 31% among 920 | AID 2779;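 active = membrane potential signal moving either way by over 3 SD of the maximum-effect control, in both duplicate plates, meaning non-specific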
# HEK293 MPD ctr-1: counter-screen for TRPC6 inhibitors: effect in parental HEK293 cells; membrane potential signal change, % at 10 µM; shares compounds with TRPC6 inhibitor; parental HEK293 membrane potential dye fluorescence; AID 2780; hit rate 60% among 920;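 active = membrane potential signal shifting up or down by more than 3 SD of buffer-only wells, on both duplicate plates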
# HEK293 MPD ctr-2: checks TRPC6 modulator effects in parental HEK293 cells | shares compounds with TRPC6 inhibitor | membrane potential dye fluorescence | membrane potential signal change, % at 10 µM | hit rate 51% among 2,400;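 active = membrane potential signal moves up or down beyond 5 SD from buffer-only wells, on both duplicate plates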
# HEK293 MPD ctr 2-2: parental HEK293 nonspecific activity of TRPC6 modulators, second screen. shares compounds with TRPC6 inhibitor. membrane potential dye fluorescence; after compound, maximal acetylcholine stimulation. inhibition, % at 10 µM. hit rate 14% among 2,400;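 active = membrane potential signal drops by more than 5 SD from the mean control signal, in both duplicate plates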
# TRPC4/MOR mod: mouse TRPC4 off-target activity of TRPC6 modulators; shares compounds with TRPC6 inhibitor; HEK293 TRPC4/mu-opioid, membrane potential fluorescence; hit rate 69% among 2,400; percent change from control (negative = decrease, positive = increase), % at 10 µM;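 active = membrane potential signal moved up or down beyond 5 SD of buffer control wells, in both duplicate plates, actives on both sides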
# TRPC4 ctr inh 2: second check of whether TRPC6 modulators also affect mouse TRPC4 | shares compounds with TRPC6 inhibitor | HEK293 TRPC4/mu-opioid, membrane potential dye fluorescence; stimulated with maximal-effect DAMGO | inhibition, % at 10 µM | hit rate 55% among 2,400 | AID 488928;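 active = drop in membrane potential signal beyond 5 SD of the control wells in both duplicate plates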;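 also: TRPC4 counter screen for TRPC6 hits run under conditions tuned for TRPC6 not TRPC4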
# TRPC6 block conf: mouse TRPC6 inhibitor confirmation. shares compounds with TRPC6 inhibitor. HEK293-TRPC6, membrane potential dye, ACh-evoked depolarization. inhibition, % at 10 µM. hit rate 43% among 3,300;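 active = fluorescence ratio falls more than 5 SD below the full-stimulation control mean, in both duplicate runs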;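 also: integrated fluorescence ratio of peak minus minimum over baseline after agonist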
# TRPC6 act confirm: mouse TRPC6 activator confirmation | shares compounds with TRPC6 inhibitor | HEK293-TRPC6 membrane potential dye fluorescence, FDSS | activation, % at 10 µM | hit rate 11% among 2,800 | AID 488961;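 active = ratio signal rise beyond 5 SD above unstimulated control wells' mean, seen in both duplicate runs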
# Numbers stand for hits; 0 = inactive; - = not tested or not shown. A selection: hits, their analogues and other compounds. The true share with any hit is near 2.3%.
SMILES,TRPC6 inhibitor,TRPC4 potent,TRPC6 activator,TRPC4 block,TRPC4 agonist,TRPC6 block conf,TRPC6 act confirm,others
O=C(C[n+]1cc(-c2ccc(F)cc2)n2c1CCC2)N1c2ccccc2Sc2ccccc21,-7.9,0,0,0,0,70%,0,HEK293 MPD ctr-2=0;HEK293 MPD ctr 2-2=0;TRPC4/MOR mod=0;TRPC4 ctr inh 2=0
CCN1CCN(CC(=O)N/N=C/c2ccc(F)cc2F)CC1,0,0,0,0,0,-,-,
CCN(CC)CCCC(C)NC(=O)c1c(NC(=O)c2ccccc2)sc2c1CCCC2 (centres undefined),-6.12,0,0,0,0,60.0%,0,HEK293 MPD ctr-2=0;HEK293 MPD ctr 2-2=0;TRPC4/MOR mod=-19.5%;TRPC4 ctr inh 2=81.0%
CC1(c2nnc(-c3cccc(Cl)c3)o2)CC(c2ccc(OC(F)(F)F)cc2)=NO1 (centres undefined),0,0,0,0,0,-,-,
COc1cccc(/C=C/C(=O)c2ccc3c(c2)OCCO3)c1OC,0,0,0,0,0,-,-,
CCN1CCN(C(=O)c2ccc3c(c2)c(C)c(C)n3Cc2ccccc2)CC1,0,0,0,0,0,-,-,
CCOc1cc(CNCc2ccccc2)ccc1OCc1ccc(Cl)cc1,0,0,0,0,0,-,-,
O=c1c([N+](=O)[O-])c(NCCN2CCCCCC2)c2ccccc2n1-c1ccccc1,-6.3,0,0,0,0,50%,0,HEK293 MPD ctr-2=0;HEK293 MPD ctr 2-2=0;TRPC4/MOR mod=-16%;TRPC4 ctr inh 2=80%
C=CCN1C=CC=C/C1=C1\SC(=S)N(C)C1=O,-5.1,0,0,0,0,0,0,HEK293 MPD ctr-2=0;HEK293 MPD ctr 2-2=0;TRPC4/MOR mod=0;TRPC4 ctr inh 2=0
COC1(OC)C=CC(=O)C=C1NC(=O)c1ccccc1OC(C)=O,0,0,0,0,0,-,-,
Cc1nc2ccccc2n1CC(O)COc1ccc(Br)cc1 (centres undefined),0,0,0,0,0,-,-,
c1ccc(Sc2ncccn2)nc1,0,0,0,0,0,-,-,
CN(C)CCOC(=O)C1(c2ccccc2)CCCC1,-9.57,0,0,0,0,0,-,TRPC4 sel inh 2=0;TRPC4 spec=2.4%;HEK293 MPD ctr 2-1=19.0%;HEK293 MPD ctr-1=5.8%
Cc1ccc(S(=O)(=O)N2CCC(=O)N(CCOC(=O)Nc3ccc(C)c(C)c3)CC2)cc1,-6.91,0,0,0,0,0,-,TRPC4 sel inh 2=0;TRPC4 spec=0;HEK293 MPD ctr 2-1=0;HEK293 MPD ctr-1=0
CCC(C)[C@H]1CNCCN1CCc1cc(C(F)(F)F)cc(C(F)(F)F)c1 (some centres undefined),-7.2,0,0,0,0,0,0,TRPC4 sel inh 2=54%;TRPC4 spec=0;HEK293 MPD ctr 2-1=0;HEK293 MPD ctr-1=0
Cc1ccc(C(OCCN(C)C)c2cccc(C(F)(F)F)c2)cc1 (centres undefined),-5.4,0,0,0,0,0,-,HEK293 MPD ctr-2=0;HEK293 MPD ctr 2-2=0;TRPC4/MOR mod=18%;TRPC4 ctr inh 2=38%
Cc1ccc(C(=O)Nc2ccc(N3CCCC3)cc2)cc1,0,0,0,0,0,-,-,
